What all share (type): functional, cell-based
For assay [1], the target named is Trace amine-associated receptor 1 (Rattus norvegicus) (UniProt Q923Y9). Nature of the assay: Antagonist activity at rat TAAR1 expressed in HEK293 cells assessed as intracellular cAMP level at 10 uM after 1 hr. Put shortly:
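Stably rTAAR1-transfected HEK293 cells were harvested in Krebs-Ringer-Hepes buffer and incubated in it with 133 µM IBMX, 1 h at 37 °C. Test compound at 10 µM was given in competition with the agonist T1AM at 33 nM. Intracellular cAMP was read. At least three separate experiments, each in triplicate.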
For orientation: Changes in cAMP serve as a functional read-out for many G protein-coupled receptors.

For assay [2] the target is unchanged. Nature of the assay: Agonist activity at rat TAAR1 expressed in HEK293 cells assessed as intracellular cAMP level at <=10 uM after 1 hr. Put shortly:
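HEK293 cells stably transfected with rTAAR1 (empty pcDNA3 vector cells as control) were harvested in Krebs-Ringer-Hepes buffer (KRH), then incubated in KRH with 133 µM IBMX plus test compound, forskolin (10 µM) or vehicle (DMSO) for 1 h at 37 °C. Intracellular cAMP was read. Tested at 10 µM or below. At least three separate experiments, each in triplicate.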

For assay [3], the target named is Trace amine-associated receptor 1 (Rattus norvegicus, UniProt Q923Y9). Briefly: Agonist activity at rat TAAR1 expressed in HEK293 cells assessed as intracellular cAMP level. Put shortly: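 HEK293 cells stably transfected with rat TAAR1, with empty pcDNA3 vector cells as control, were harvested in Krebs-Ringer-Hepes buffer. They were incubated in the same buffer with 133 µM IBMX plus test compound, 10 µM forskolin or DMSO vehicle for 1 h at 37 °C. Results are mean ± SEM of at least three separate experiments, each run in triplicate.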

Active and inactive are the calls of the source. No cut-off for these calls is given here.

Sequence of Trace amine-associated receptor 1 (Rattus norvegicus) (Q923Y9 whole entry, the tested form may be a part): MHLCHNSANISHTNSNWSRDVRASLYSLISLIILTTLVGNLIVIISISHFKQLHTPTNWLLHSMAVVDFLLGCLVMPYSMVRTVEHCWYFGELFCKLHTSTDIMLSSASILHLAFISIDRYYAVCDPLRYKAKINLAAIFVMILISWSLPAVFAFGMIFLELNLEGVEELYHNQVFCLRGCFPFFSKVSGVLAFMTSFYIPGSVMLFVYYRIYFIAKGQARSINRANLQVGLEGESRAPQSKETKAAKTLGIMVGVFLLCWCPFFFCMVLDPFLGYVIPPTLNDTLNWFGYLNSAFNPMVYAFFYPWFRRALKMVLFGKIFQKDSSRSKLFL
Sequence of Trace amine-associated receptor 1 (Q923Y9 whole entry): as the sequence (Q923Y9 whole entry, the tested form may be a part) above

On to `CCCCc1oc2ccccc2c1C(=O)c1ccc(OCCN(CC)CC)cc1`, for which the result in assay [1] was inactive.

For the compound `CCCCc1oc2ccccc2c1C(=O)c1ccc(OCCN)cc1`, in assay [2], the result was Active.

For `CCCCc1oc2ccccc2c1C(=O)c1ccc(OCCN)c(I)c1`, in assay [2], the outcome was Active.

For the compound `CCCCc1oc2ccccc2c1C(=O)c1ccc(OCCNCC)cc1`, the result in assay [2] was Active.

With `CCCCc1oc2ccccc2c1C(=O)c1cc(I)c(OCCNCC)c(I)c1`, in assay [1], the outcome was inactive.

With `CCCCc1oc2ccccc2c1C(=O)c1ccc(OCCN(CC)CC)c(I)c1`, the outcome in assay [1] was inactive.

Take `CCCCc1oc2ccccc2c1C(=O)c1ccc(OCCNCC)c(I)c1`: in assay [1], the outcome was inactive.

With `CCCCc1oc2ccccc2c1C(=O)c1cc(I)c(OCCN)c(I)c1`, in assay [2], the outcome was Active. Moreover, the concentration for a half-maximal effect (EC50) in assay [3] was found to be 1000 nM.

What is called EC50 is the concentration that produces a half-maximal response.

The record behind these values is ChEMBL document CHEMBL1151799, “Trace amine-associated receptor 1 (TAAR1) is activated by amiodarone metabolites” (Bioorg Med Chem Lett, 2008).
